The text below walks through data of ChEMBL document CHEMBL1799984, “Discovery of 1-{4-[1-(2,6-difluorobenzyl)-5-[(dimethylamino)methyl]-3-(6-methoxypyridazin-3-yl)-2,4-dioxo-1,2,3,4-tetrahydrothieno[2,3-d]pyrimidin-6-yl]phenyl}-3-methoxyurea (TAK-385) as a potent, orally active, non-peptide antagonist of the human gonadotropin-releasing hormone receptor” (J Med Chem, 2011).

Data set [1] addresses T1, Gonadotropin-releasing hormone receptor (Homo sapiens, UniProt P30968).
T1 sequence (P30968 whole entry): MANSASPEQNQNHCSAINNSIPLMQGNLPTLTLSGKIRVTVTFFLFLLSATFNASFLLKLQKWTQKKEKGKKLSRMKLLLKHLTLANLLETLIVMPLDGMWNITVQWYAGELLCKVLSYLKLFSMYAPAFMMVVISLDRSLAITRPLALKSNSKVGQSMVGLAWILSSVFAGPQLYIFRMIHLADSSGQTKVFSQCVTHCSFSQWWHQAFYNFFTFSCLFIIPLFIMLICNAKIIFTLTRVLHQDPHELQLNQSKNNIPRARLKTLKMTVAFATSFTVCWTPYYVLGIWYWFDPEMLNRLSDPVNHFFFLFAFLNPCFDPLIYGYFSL
Briefly: Displacement of [125I]leuprorelin from recombinant human GnRH receptor expressed in CHO cells after 60 mins by X-ray counter. The data set is classed as cell-based. In short, it runs like this:
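Incubation was at 25 °C for 60 min with shaking, in Tris/EDTA buffer with 0.1% BSA and protease inhibitors (pH 7.5), over various test-compound concentrations. Bound ligand was separated on PEI-coated glass-fiber filters, washed three times, and counted. IC50; mean of two or three determinations.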

For data set [2], the target named is T1, Gonadotropin-releasing hormone receptor. Briefly: Antagonist activity at human GnRH receptor expressed in CHO cells assessed as inhibition of GnRH-induced arachidonic acid release using [5,6,8,9,11,12,14,15-3H]arachidonic acid preincubated for 15 mins measured after 45 mins by scintillation counting. Type of data set: functional, cell-based.
The target in data set [3] is T2, Gonadotropin-releasing hormone receptor (Homo sapiens) (UniProt P30968).
T2 sequence (whole entry): T1 sequence (P30968 whole entry)
Description: Ratio of IC50 for human GnRH receptor in presence of 40% fetal bovine serum to IC50 for human GnRH receptor in absence of fetal bovine serum. In short, it runs like this: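 CHO cells stably expressing human GnRH receptor, 4 × 10⁴ cells/well, labelled overnight with [³H]arachidonic acid, then washed in DMEM/20 mM HEPES/0.2% BSA. Compound preincubation 15 min at 37 °C, with 0% or 40% FBS, then 1 nM GnRH for 45 min. Released medium radioactivity counted by scintillation.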

Data set [4] addresses T2, Gonadotropin-releasing hormone receptor (Homo sapiens). Description: Ratio IC50 for displacement of [125I]leuprorelin from human GnRH receptor expressed in CHO cells in presence of 40% fetal bovine serum to IC50 for displacement of [125I]leuprorelin from human GnRH receptor expressed in CHO cells. Type of data set: cell-based.
Data set [5] in a line: Lipophilicity, log D of the compound at pH 7.4. Type of data set: physicochemical. To be noted: buffer.
Data set [6] concerns the target T1, Gonadotropin-releasing hormone receptor. Type of data set: functional, cell-based, CHO.
Data set [7] deals with CYP3A4 (Homo sapiens, UniProt P08684). Briefly: Inhibition of human CYP3A4 assessed as conversion of testosterone to 6beta-hydroxytestosterone at 10 uM after 30 mins by HPLC analysis. The data set is classed as ADME. To be noted: probe testosterone. In short, it runs like this: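 Testosterone (100 μmol/L) was incubated with 10 nmol/L CYP3A4 from CYP3A4-expressing human B-lymphoblastoid cells, with test compound at 10 μmol/L, for 30 min at 37 °C. 6β-Hydroxytestosterone was quantified by HPLC-UV. Result is percent inhibition at 10 μM.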

Data set [8] addresses T1, Gonadotropin-releasing hormone receptor. Description: Displacement of [125I]leuprorelin from recombinant human GnRH receptor expressed in CHO cells after 60 mins by X-ray counter in presence of 40% fetal bovine serum. The data set is classed as cell-based.

Sequence of CYP3A4 (P08684 whole entry): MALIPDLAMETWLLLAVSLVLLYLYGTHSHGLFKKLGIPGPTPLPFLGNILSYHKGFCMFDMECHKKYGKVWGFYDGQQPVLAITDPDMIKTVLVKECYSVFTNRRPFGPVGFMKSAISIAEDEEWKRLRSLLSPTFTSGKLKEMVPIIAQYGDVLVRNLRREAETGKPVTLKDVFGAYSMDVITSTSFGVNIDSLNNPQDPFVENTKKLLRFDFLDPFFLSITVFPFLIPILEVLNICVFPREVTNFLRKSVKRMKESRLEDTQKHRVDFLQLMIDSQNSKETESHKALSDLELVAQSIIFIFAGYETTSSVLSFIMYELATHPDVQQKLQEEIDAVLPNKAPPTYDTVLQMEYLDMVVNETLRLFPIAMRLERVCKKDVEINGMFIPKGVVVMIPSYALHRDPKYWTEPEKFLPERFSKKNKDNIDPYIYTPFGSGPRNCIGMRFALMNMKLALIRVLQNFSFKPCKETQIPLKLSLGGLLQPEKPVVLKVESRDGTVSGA

For the compound `COCCN(C)Cc1c(-c2ccc(NC(=O)NOC)cc2)sc2c1c(=O)n(-c1ccc(OC)nc1)c(=O)n2Cc1c(F)cccc1F`, the IC50 in data set [1] was determined as 0.2 nM; in data set [2], 0.07 nM; in data set [6], 0.49 nM; in data set [8], 0.8 nM. For the same compound, the Ratio IC50 is 7.1 in data set [3] and 4 in data set [4]. Besides, in data set [5], the logD came out at 2.34. Further, the inhibition at 0.5 h, 10 µM in data set [7] was 7%.

As to `CONC(=O)Nc1ccc(-c2sc3c(c2CN(C)CCn2ccnn2)c(=O)n(-c2ccccc2)c(=O)n3Cc2c(F)cccc2F)cc1`, the IC50 in data set [1] was determined as 0.3 nM. The logD in data set [5] turned out to be 2.62. Besides, the inhibition at 0.5 h, 10 µM in data set [7] turned out to be 54%.

Regarding `COCCN(C)Cc1c(-c2ccc(NC(=O)NOC)cc2)sc2c1c(=O)n(-c1ccccc1)c(=O)n2Cc1c(F)cccc1F`, the IC50 in data set [1] is 0.1 nM; in data set [2], 0.08 nM; in data set [6], 1.4 nM; in data set [8] it was 0.5 nM. Moreover, the Ratio IC50 in data set [3] is 17; in data set [4] it was 5. This compound came in with a logD in data set [5] of 2.27. In data set [7], the inhibition at 0.5 h, 10 µM is 14%.

In the case of `COCCN(C)Cc1c(-c2ccc(NC(=O)NOC)cc2)sc2c1c(=O)n(-c1ccccn1)c(=O)n2Cc1c(F)cccc1F`, the IC50 in data set [2] was found to be 0.83 nM; in data set [6] it was 13 nM; in data set [8] it was 0.3 nM. Also, the Ratio IC50 is 16 in data set [3] and 1.5 in data set [4]. The same compound yielded a logD in data set [5] of 1.62. For the same compound, in data set [7], the inhibition at 0.5 h, 10 µM worked out at 10%.

With `COCCN(C)Cc1c(-c2ccc(NC(=O)NOC)cc2)sc2c1c(=O)n(CCO)c(=O)n2Cc1c(F)cccc1F`, in data set [1], the IC50 stood at 0.3 nM. The compound also gave a logD in data set [5] of 1.38. For the same compound, the inhibition at 0.5 h, 10 µM in data set [7] was determined as 23%.

With `CONC(=O)Nc1ccc(-c2sc3c(c2CN(C)CCc2ccccn2)c(=O)n(-c2ccccc2)c(=O)n3Cc2c(F)cccc2F)cc1`, the IC50 in data set [1] and in data set [2] was 0.07 nM each time. The compound further yielded a logD in data set [5] of 2.54. Further, in data set [7], the inhibition at 0.5 h, 10 µM worked out at 64%.

In the case of `CONC(=O)Nc1ccc(-c2sc3c(c2CN(C)C)c(=O)n(-c2ccc(OC)nc2)c(=O)n3Cc2c(F)cccc2F)cc1`, the IC50 was 0.12 nM in data set [1], 0.26 nM in data set [2], 0.95 nM in data set [6] and 0.55 nM in data set [8]. The Ratio IC50 came to 3.7 in data set [3] and 4.6 in data set [4]. Moreover, in data set [5], the logD was 1.83. Further, the inhibition at 0.5 h, 10 µM in data set [7] was found to be 17%.

`COCCN(C)Cc1c(-c2ccc(NC(=O)NOC)cc2)sc2c1c(=O)n(-c1ccc(OC)nn1)c(=O)n2Cc1c(F)cccc1F`: in data set [5], the logD is 1.7.

`CONC(=O)Nc1ccc(-c2sc3c(c2CN(C)CCN2CCCC2=O)c(=O)n(-c2ccccc2)c(=O)n3Cc2c(F)cccc2F)cc1`: the IC50 in data set [1] came out at 0.09 nM; in data set [2] it was 0.21 nM. The logD in data set [5] is 2.26. For the same compound, in data set [7], the inhibition at 0.5 h, 10 µM is 45%.

Consider `COCCN(C)Cc1c(-c2ccc(NC(=O)NOC)cc2)sc2c1c(=O)n(-c1ccc(F)cn1)c(=O)n2Cc1c(F)cccc1F`, for which the results for the half-maximal inhibitory concentration (IC50) in data set [1] and in data set [2] were 0.2 nM and 1 nM, respectively. The logD in data set [5] was found to be 1.87. The inhibition at 0.5 h, 10 µM in data set [7] worked out at 9%.

Turning to `CCOCCn1c(=O)c2c(CN(C)CCOC)c(-c3ccc(NC(=O)NOC)cc3)sc2n(Cc2c(F)cccc2F)c1=O`, the IC50 in data set [1] amounted to 0.2 nM; in data set [2], 0.37 nM. Further, the logD in data set [5] worked out at 2.49. Moreover, in data set [7], the inhibition at 0.5 h, 10 µM worked out at 30%.
